Source: paper PMC6423489 (Heliyon, 2019)
Like-named read-outs stand apart in the source and are kept apart here.

Assays:
[1] = system: human lymphocytes; conditions: 100 and 200 μg/mL; ref Ündeğer and Başaran (2005); cited from earlier work
[2] = system: human peripheral lymphocytes; conditions: compared to the control group; ref Gomez-Arroyo et al. (1987); cited from earlier work
[3] = system: human peripheral lymphocytes; assay: In vitro micronucleus; assay type: cell-based; conditions: 72 h incubation
Method in brief: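 Whole blood from 3 healthy non-smoking donors (25–30 y) was treated with test compound at 0.5, 1.0 or 2.0 μg/mL in 2% DMSO for 72 h. Controls were distilled water, 2% DMSO and 10 mM EMS. Cytochalasin-B was added at 48 h and smears were Giemsa-stained. NDI was scored from 1000 cells and MN from 1000 binucleated cells per repeat, 3 donors, ANOVA.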

[4] = system: Escherichia coli; conditions: ref Mohn, 1973; Bianchi et al., 1994; cited from earlier work
[5] = system: Saccharomyces cerevisia; conditions: ref Mohn, 1973; Bianchi et al., 1994; cited from earlier work
[6] = system: Salmonella typhimurium; conditions: ref Mohn, 1973, Bianchi et al., 1994, cited from earlier work
[7] = 10mM, 3000 binucleated cells counted

SMILES	DNA damage [1]	sister chromatid exchanges [2]	MN within binucleat (1) ([3]; 0.5 μg/mL, 3000 binucleated cells counted)	%MN±S.E. ([3]; 0.5 μg/mL, compared with DMSO) [%]	NDI±S.E. ([3]; 0.5 μg/mL, compared with DMSO)	MN within binucleat (1) ([3]; 1.0 μg/mL, 3000 binucleated cells counted)	%MN±S.E. ([3]; 1.0 μg/mL, compared with DMSO) [%]	NDI±S.E. ([3]; 1.0 μg/mL, compared with DMSO)	MN within binucleat (1) ([3]; 2.0 μg/mL, 3000 binucleated cells counted)	%MN±S.E. ([3]; 2.0 μg/mL, compared with DMSO) [%]	mutagenicity [4]	mutagenicity [5]	mutagenicity ([6]; strain TA 100)	mutagenicity ([6]; strains TA 1535, TA 1537, TA 1538, TA 98 and TA 102)	MN within binucleat (1) [3, 7]	MN within binucleat (2) [3, 7]	MN within binucleat (3) [3, 7]	%MN±S.E. ([3]; 10mM, compared with distilled water) [%]
COP(=S)(OC)Oc1ccc([N+](=O)[O-])cc1 [methyl parathion]	significantly increased DNA damage	increased sister chromatid exchanges	–	–	–	–	–	–	–	–	–	–	–	–	–	–	–	–
CNC(=O)CSP(=S)(OC)OC [DIM]	significantly increased DNA damage	increased sister chromatid exchanges	27	0.90 ± 0.72	1.54 ± 0.20	29	0.97 ± 0.63	1.54 ± 0.23	63	2.10 ± 0.13	mutagenic	mutagenic	mutagenic	non-mutagenic	–	–	–	–
CCOS(C)(=O)=O [EMS, ethyl methanesulfonate, reference compound]	–	–	–	–	–	–	–	–	–	–	–	–	–	–	107	16	10	5.63 ± 1.60
